# Shown are actives, neighbours in structure and some others; about 2.7% of the full set was active somewhere.
# NR2E3 ag-1: agonists of human NR2E3 nuclear receptor; CHO-S Gal4-NCOR/VP16-NR2E3 two-hybrid, luciferase; inhibition of corepressor binding, % at 3.98 µM; 0.35% of 360,000 active;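 active means inhibition above the mean of all tested compounds plus 3 SD, cut at about 70% in these data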;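 further: 0% = DMSO with NR2E3 transfected cells and 100% = cells lacking NR2E3 construct; higher means lower luciferase signal from less NR2E3 corepressor binding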
# NR2E3 ag-2: agonists of human nuclear receptor NR2E3; 0.12% of 320,000 active; Q9Y5X4; AID 2300; GST-NR2E3/biotin-RetCOR TR-FRET, 1536-well; inhibition of corepressor binding, % at 4.78 µM;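 active means percent inhibition above the cutoff of mean plus 3 SD of all tested compounds, set per screening campaign, cut at about 20% in these data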;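 further: 0% = DMSO wells and 100% = biotin wells as full block of FRET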
#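 Format: 1536-well format; test system: GST-NR2E3 and biotin-RetCOR proteins; read-out basis: percent inhibition of TR-FRET ratio; timing: 5 h incubation at 4 °C; detection: time-resolved FRET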
# PG9 binder: PG9 antibody binding by small molecule; TR-FRET gp120-PG9 antibody binding; inhibition, % at 6.7 µM; 0.43% of 360,000 active; in the data active means inhibition above about 8.5%
# MC4R ag barr: activates human MC4R beta-arrestin recruitment | P32245 | U2OS MC4R beta-arrestin complementation, luminescence; percent of melanotan II response, DMSO zero | activation, % at 8.9 µM | 0.98% of 360,000 active | AID 540308;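 active means activation above a per-plate cutoff, the mean activation of sample wells on that plate plus 3 SD, cut at about 8% in these data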
# Target sequence (P32245 whole entry, looked up): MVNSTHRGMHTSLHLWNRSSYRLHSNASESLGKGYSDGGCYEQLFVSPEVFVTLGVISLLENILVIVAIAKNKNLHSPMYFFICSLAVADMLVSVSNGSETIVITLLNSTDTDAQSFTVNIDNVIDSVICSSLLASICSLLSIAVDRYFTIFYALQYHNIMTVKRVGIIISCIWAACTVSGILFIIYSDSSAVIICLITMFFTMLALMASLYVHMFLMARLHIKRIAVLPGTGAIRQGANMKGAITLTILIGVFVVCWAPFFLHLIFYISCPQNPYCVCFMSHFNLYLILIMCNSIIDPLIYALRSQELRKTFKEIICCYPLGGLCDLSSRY
# MC4R antag cAMP: antagonists of human melanocortin 4 receptor (MC4R); inhibition, % at 6.5 µM; P32245; 0.48% of 360,000 active; MC4R-expressing cells, MTII-stimulated cAMP, LANCE TR-FRET;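 active means inhibition above its plate's cutoff, the mean of tested wells on that plate plus 3 SD, cut at about 29% in these data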;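 further: 0% = Melanotan II alone and 100% = Melanotan II plus saturating MCL0020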
#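 system = U2OS cells with stable human MC4R expression | also added = Melanotan II challenge after compound preincubation | dosing = one concentration, 6.5 µM nominal | incubation = compound 30 min, challenge 1 h, detection 1 h | measured by = TR-FRET with Eu-cAMP and labeled anti-cAMP, 671 nm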
# Rev-erbA mod: modulates human Rev-erb alpha binding to DNA | P20393 | 0.79% of 370,000 active | activity, % at 10 µM | Rev-erbα–FITC-DNA binding, fluorescence polarization, 90 min;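 active means activity above about 14%, limit read from the data; passing the limit was not always enough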;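 further: 0% = DMSO wells with 35 nM protein and 100% = DMSO wells with 750 nM protein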
# PG9 bind confirm: PG9 antibody binding, confirmed. shares compounds with PG9 binder. TR-FRET PG9 antibody binding, biochemical. inhibition, % at 6.7 µM. 90% of 1,500 active. AID 651571; in the data active means inhibition above about 9%
# PGV04 counter: binds control antibody PGV04 in PG9 binder counter-screen | inhibition, % at 6.7 µM | shares compounds with PG9 binder | 95% of 1,500 active | TR-FRET PGV04 antibody-gp120 binding, biochemical; in the data active means inhibition above about 9.5%
# NR1D1 mod conf: Rev-erb alpha (human) modulation, hit confirmation; shares compounds with Rev-erbA mod; Rev-erb alpha FITC-DNA binding, fluorescence polarization, 90 min; activation, % at 25 µM; 61% of 3,000 active; AID 1259319;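 active means activation at or above a set limit, or at least 3 SD above the negative control mean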;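 further: 0% = 35 nM protein with DMSO and 100% = 750 nM protein high control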
# RORg counter: counter-screen for Rev-erb alpha modulators: RORgamma DNA binding; shares compounds with Rev-erbA mod; purified RORgamma protein-FITC-DNA binding, fluorescence polarization; IC50, µM; 8% of 910 active; AID 1259320;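 active means Compounds whose fitted half-maximal concentration for disrupting protein-DNA binding is below 10 micromolar; the record names Rev-erb in its text, so the target is in doubt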
# The depositor's hits bear a star; i = inactive; nt = no result given.
SMILES,NR2E3 ag-1,NR2E3 ag-2,PG9 binder,MC4R ag barr,MC4R antag cAMP,Rev-erbA mod,NR1D1 mod conf,others
CCOc1ccc(N2C(=O)NC(=O)/C(=C\c3ccc(N4CCCCC4)o3)C2=O)cc1,-34,-6,-6,-2,-19,29*,33*,
COC(=O)C1=C(c2ccc(F)cc2F)C[C@@H]2CC[C@H]1N2C(=O)NCc1ccc(C(F)(F)F)cc1,11,6,-1,2,9,2,nt,
CCOc1cc(C)cc2oc(=O)c3c(c12)CCCC3,-15,0,-1,-2,2,27*,2,
CC(C)CCN1CCN(Cc2c(F)cccc2Cl)CC1CCO (stereo not drawn),-1,2,-2,-2,4,-5,nt,
O=C(O)C1C(C(=O)O)C2(Cl)C(Cl)=C(Cl)C1(Cl)C2(Cl)Cl (stereo not drawn),3,1,0,0,1,-8,nt,
C=C1C(=O)[C@@]23C[C@H]4[C@@H]5[C@@]6(C)CCC[C@@]57[C@@H]2[C@@H](O)[C@@H]1C[C@H]3[C@H]7N4C6,-48,1,0,-1,-2,1,nt,
C[C@]12CC[C@H](OC3OC(O)C(O)C(O)C3O)C=C1CCC1C2CC[C@]2(C)[C@@H](c3ccc(=O)oc3)CC[C@]12O (stereo partly drawn),nt,nt,nt,nt,nt,-4,nt,
CN(C)C(=O)Oc1ccc2ccccc2c1Cl,-21,-3,1,-1,6,3,nt,
O=C(O)c1ccc(N=Cc2c(O)n(Cc3ccc(F)cc3)c(=O)[nH]c2=O)cc1,-17,-3,1,0,5,-3,nt,
CC12CC[C@H]3[C@@H](CCC4(O)C[C@H](O)CCC34/C=N/NC(=O)Cc3ccccc3)C1(O)CCC2C1=CC(=O)OC1 (stereo partly drawn),-15,2,1,1,-4,-7,nt,
O=C(/C=C/c1c[nH]c2ccccc12)c1c(O)n(CCc2ccccc2)c(=O)[nH]c1=O,-30,4,0,0,13,39*,3,
O=c1[nH]c(O)c(N=Nc2cc([N+](=O)[O-])ccc2O)c(=O)[nH]1,-30,-21,-23,-4,-26,20*,7,
COC(=O)C1=C(c2cccc(OCc3ccccc3)c2)C[C@@H]2CC[C@H]1N2C(=O)NCCOc1ccccc1Cl,-12,-1,1,-1,5,-1,nt,
CN[C@H](C)[C@H](O)c1ccccc1,-16,1,nt,0,13,nt,nt,
CCCCCn1c(=O)c(C(=O)Nc2ccccc2S(N)(=O)=O)c(O)c2ccccc21,-13,-2,69*,3,-5,43*,18,PG9 bind confirm=79*;PGV04 counter=83*
N#Cc1ccccc1Cn1cc(C(=O)c2cccs2)c2ccccc21,-26,1,1,7,13,25*,10,
C=CCC1(CCCCC)C(=O)NC(=S)NC1=O,17,nt,0,-3,6,3,nt,
CN1C(=O)C(=Cc2ccc(N3CCOCC3)o2)C(=O)N(C)C1=S,-23,0,-3,-2,-11,39*,44*,RORg counter=>40
COC(=O)c1cccc(N=Cc2c(O)n(Cc3ccc(F)cc3)c(=O)[nH]c2=O)c1,-9,-1,-3,0,15,616*,22*,
CCn1ccnc1CN1CCCC(C(=O)c2cccc(C(F)(F)F)c2)C1 (stereo not drawn),3,5,0,-3,-5,5,nt,
COC(=O)C1=C(c2ccc(F)cc2F)C[C@@H]2CC[C@H]1N2C(=O)NCCCOC(C)C,-12,1,1,-1,2,19*,0,
C[C@]12CCC(=O)C=C1C=C[C@@H]1[C@@H]2CC[C@@]2(C)[C@H]1CC[C@@]2(O)CCC(=O)O,-18,3,0,1,27,-4,nt,
O=P1(Oc2ccccc2)OCCCS1 (stereo not drawn),6,-1,0,1,3,4,nt,
CCCCCCCn1c(=O)c(C(=O)Nc2cnccn2)c(O)c2ccccc21,-9,5,-4,1,7,48*,43*,RORg counter=>40
CN1/C(=C\C=C2C(=O)NC(=O)NC2=O)C(C)(C)c2ccccc21,-11,0,-3,-3,-19,20*,-1,
CCCCCCn1c(O)c(C=Nc2ccccc2N2CCOCC2)c(=O)[nH]c1=S,-9,6,-2,1,0,54*,5,
COc1ccc(CCn2c(O)c(C=Nc3ccc(F)cc3)c(=O)[nH]c2=O)cc1OC,-12,1,0,4,10,130*,69*,RORg counter=i
Cc1ccc(C)c(C2(O)CC(C)N(C)CC2C)c1 (stereo not drawn),10,-1,-2,0,3,-6,nt,
CN1C(=O)/C(=C\c2ccc(N3CCCCC3)o2)C(=O)NC1=S,-50,-2,-10,-3,-29,110*,132*,RORg counter=i

# Compound activity from PubChem BioAssay.
